Screens: PubChem BioAssay, several laboratories
Sampled rows, rich in hits. Any-hit rate of the full collection: about 6.4%.
Ecoli WT expand = blocks growth of wild type E. coli BW25113. AID 710. growth inhibition, % at 100 µM. 98,000 compounds, 0.15% hits. OD600 absorbance;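 active = growth inhibition above about 50% at one test dose, limit read from the data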;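 also: growth measured after 20 h incubation at 37 °C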
H69AR growth 86K = blocks growth of human H69AR lung tumor cells; AID 598; H69AR lung tumor viability, ATP luminescence, 72 h; hits give low values; viability, % at 10 µM; 85,000 compounds, 6% hits;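 active = viability at or below 40%; inactive = viability above 40%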;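 also: multidrug resistant small cell line overexpressing MRP-1 efflux transporter; 100% = mean luminescence of untreated control wells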
Jurkat viability = reduces viability or proliferation of Jurkat cells | 56,000 compounds, 1.2% hits | AID 463 | Jurkat E6.1 viability, ATP luminescence, 48 h | inhibition, % at 4 µM;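 active = inhibition above the mean inhibition of all tested compounds plus 3 SD, cut at about 28% in these data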
Ecoli tolC = blocks growth of E. coli BW25113 tolC mutant. OD615. growth inhibition, % at 10 µM (by protocol). 65,000 compounds, 2.2% hits;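 active = growth inhibition at or above a cutoff equal to the mean over every tested compound plus 3 SD, cut at about 60% in these data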;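 also: growth measured after 20 h incubation at 37 °C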
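Test system: tolC-deleted E. coli BW25113; medium: LB with kanamycin 50 µg/mL; compound: single-point testing at 10 µM; incubation: 20 h compound exposure of bacteria at 37 °C; signal: OD at 615 nm; evaluation: growth inhibition in percent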
HUVEC prolif 384 = human endothelial cell proliferation inhibition; HUVEC proliferation, CellTiter-Glo luminescence, 72 h; hits give low values; viability, % at 10 µM (by protocol); 86,000 compounds, 1.1% hits; AID 648;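 active = viability at or below 30%; inactive = viability above 30%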;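 also: 100% = median luminescence of DMSO-only cell control wells on each plate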
Fibroblast inh = blocks proliferation of human lung fibroblasts; viability, % at 10 µM; LL 47 human lung fibroblast viability, ATP luminescence; hits give low values; 85,000 compounds, 1.1% hits;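 active = viability at or below 50% in the single dose screen; inactive = viability above 50%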;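 also: compound exposure lasted 72 h before the ATP readout; 100% = median luminescence of untreated cell-only wells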
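Signal: luminescent ATP detection, CellTiter-Glo; assay system: LL 47 human lung fibroblasts; input: 1,150 cells/well; incubation: overnight cell rest, 72 h compound treatment at 37 °C; measure: % viability versus median cells-only luminescence; medium: IMEM growth medium with 15% fetal bovine serum; dosing: compound addition at 0.1% DMSO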
* = called active by the depositor; · = no result shown.

SMILES	Ecoli WT expand	H69AR growth 86K	Jurkat viability	Ecoli tolC	HUVEC prolif 384	Fibroblast inh
COc1ccc(-c2n[nH]c(C)c2-c2cnn(-c3ccccc3)c2)c(O)c1	·	66	7	14	90	98
COc1cccc(C(=O)c2sc(NC(C)C)nc2N)c1	-5	46	·	2	52	43*
CC(C)C(NC(=S)NCc1ccccc1)C(=O)O (stereo not drawn)	5	89	·	·	78	87
COc1cc(NC(=O)c2cc(-c3cccs3)on2)cc(OC)c1OC	-7	23*	64*	13	67	96
CC1=NNC(=O)C1C(c1ccccc1)C(C#N)C#N (stereo not drawn)	2	98	·	·	92	106
O=C(CSc1nnnn1-c1ccc2c(c1)OCO2)NCc1ccccc1	-3	19*	58*	9	56	82
COc1ccc(C(=O)NC(C)c2nc3ccccc3n2C)cc1OC (stereo not drawn)	0	83	·	-4	105	103
CCOC(=O)c1sc2nccc(N(C)C)c2c1N=CNOCc1c(F)cccc1Cl	-19	79	·	·	88	110
O=C(Nc1cccc(F)c1)C1CCN(C(=O)c2ccccc2Cl)CC1	2	88	·	·	104	100
Cc1nc(OCC(=O)c2ccc(Cl)cc2)c(C#N)c2c1COC(C)(C)C2	-1	56	·	·	107	102
CCOc1ccc(N(CC(=O)Nc2cccc(Cl)c2)S(=O)(=O)c2c(C)noc2C)cc1	3	30*	16	73*	80	73
Cc1ccccc1-n1nnnc1Sc1nnnn1-c1ccccc1	1	2.7*	·	·	28*	21*
COc1ccccc1N1CCN(CC(=O)NCC2CCCO2)CC1 (stereo not drawn)	·	97	·	·	97	95
CCOC(=O)N1CCN(CC(=O)Nc2c(C(=O)OC)[nH]c3cc(C)ccc23)CC1	7	45	·	·	82	85
O=C(NC(Cc1ccccc1)C(=O)O)c1ccc(S(=O)(=O)N2CCCCC2)cc1 (stereo not drawn)	-2	96	·	·	98	108
Cc1cc(C)n(-c2nc(NCC(C)O)c3c4c(sc3n2)COC(C)(C)C4)n1 (stereo not drawn)	6	59	·	·	92	93
O=c1c2ccccc2nnn1CSc1nnc(COc2ccc(Cl)cc2)n1Cc1ccco1	-2	71	-3	8	76	86
Cc1ccc(C)c(N2CCN(C(=O)CN(C)S(=O)(=O)c3cnc[nH]3)CC2)c1	-4	93	9	-5	101	100
COc1cc(C(=O)Nc2sc3c(c2C#N)CCN(C(C)=O)C3)cc(OC)c1OC	-3	23*	·	·	75	95
C=C(CC)C(=O)c1ccc(OCC(=O)O)c(Cl)c1Cl	·	12*	·	10	57	60
COC(=O)C1=C(C)NC(=O)CC1c1cc2c(cc1Br)OCO2 (stereo not drawn)	7	97	4	7	94	100
O=C(CCCOc1ccc(Cl)cc1Cl)N/N=C\C1CCCCC1	0	·	·	·	·	·
c1ccc(Cn2ncc3c2ncn2nc(-c4ccncc4)nc32)cc1	·	85	-4	0	98	99
O=C(CN1CCCC1)Nc1ccc(-c2nc3cc(NC(=O)CN4CCCC4)ccc3o2)cc1	11	47	2	11	65	23*
O=C(c1ccc2nc(N3CCCCC3)sc2c1)N1CCN(Cc2ccc3c(c2)OCO3)CC1	-4	·	13	11	·	·
SMILES	Ecoli WT expand	H69AR growth 86K	Jurkat viability	Ecoli tolC	HUVEC prolif 384	Fibroblast inh
Cc1cc(C)n2nc(NCc3cccc(Br)c3)nc2n1	11	87	-3	18	78	97
Cc1cc(NC(c2cccnc2)c2ccc3cccnc3c2O)no1 (stereo not drawn)	21	31*	37*	-4	57	3.9*
CCc1ccc2oc(=O)cc(CN3CCN(c4ccc(F)cc4)CC3)c2c1	-11	37*	11	1	40	26*
COc1ccc(CNC(=O)C2CCC(CNS(=O)(=O)c3cccc4nsnc34)CC2)cc1 (stereo not drawn)	-8	88	·	·	103	55
Oc1ccc(Nc2nc3ccccc3nc2Nc2ccc(O)cc2)cc1	-1	2.3*	·	·	32	4.0*
COc1cc2c(C(=O)Nc3ccc4c(c3)OCO4)cn(CC(C)C)c(=O)c2cc1OC	-1	92	·	-8	91	99
O=C(OCCNc1ncc(C(F)(F)F)cc1Cl)c1ccc(S(=O)(=O)N2CCOCC2)cc1	-5	85	·	38	95	107
Cc1ccc(-c2nnc(N3CCN(C(=O)CSc4ncn[nH]4)CC3)c3ccccc23)cc1	6	76	4	10	105	2.9*
CCNc1nc(SCc2ccccc2)nc(N2CCOCC2)n1	2	77	-2	66*	110	71
COc1cccc(C(=O)CSc2nnc(-c3cccs3)o2)c1	-7	107	-3	-17	94	101
CC(C)Cc1ccc(C(C)C(=O)OCC(=O)c2c[nH]c3ccccc23)cc1 (stereo not drawn)	-11	39*	·	·	84	98
CN1C(=O)C2(C(C#N)=C(N)Oc3c2oc(CO)cc3=O)c2ccccc21 (stereo not drawn)	5	92	-4	-23	98	98
Cn1c(=O)c2c(nc(N3CCN(Cc4ccccc4)CC3)n2CC(=O)c2ccccc2)n(C)c1=O	·	32*	·	12	92	93
Cc1c(Cl)c([N+](=O)[O-])nn1CC(=O)NC(C)C1CC2CCC1C2 (stereo not drawn)	1	·	·	·	·	·
COc1ccc(C)cc1NC(=O)CN1CCN(C/C=C/c2ccccc2)CC1	6	·	·	·	·	·
CC1(C)Cc2c(sc3c2c(=N)n(Cc2ccco2)c(=O)n3Cc2ccc(Cl)cc2)CO1	-20	78	·	64*	100	94
Oc1ccc(-c2nc3ccccn3c2NCc2ccco2)cc1	0	82	·	·	88	107
CCn1c(COc2ccc(Cl)cc2)nnc1SCc1nc2ccccc2[nH]1	2	4.4*	·	·	88	91
Cc1ccc(-c2n[nH]c3c2CCC3)cc1	27	97	·	·	94	99
c1ccc(-n2ncc3c2ncn2nc(CSc4nc5ccccc5s4)nc32)cc1	·	29*	2	7	42	62
CCOC(=O)c1c(NC(C)=O)sc2c1C1CCN2CC1	·	79	·	·	100	99
O=C(Oc1ccc(Cl)c2cccnc12)c1ccco1	100*	1.3*	·	·	32	4.2*
O=C(CN1CCOCC1)Nc1ccc(OCc2ccccc2)cc1	1	6.9*	·	8	86	102
Cc1noc(C)c1CSc1nc2ccccc2c(=O)n1-c1ccc(Cl)cc1	-15	14*	·	·	58	80
O=C1CCCC(O)=C1C(C#Cc1ccccc1)C1=C(O)CCCC1=O	0	7.3*	1	-4	76	81
Cc1ccccc1OCC(=O)N(Cc1nc(-c2ccccc2)no1)C(C)C	-11	94	-2	36	99	87
